# This is a sample that favours compounds with a hit; in the whole collection about 2.7% have one here.
# IMP-1 inhibitor – inhibitors of Pseudomonas aeruginosa IMP-1 metallo-beta-lactamase; purified IMP-1, nitrocefin hydrolysis, epi-absorbance fluorescence; inhibition, % at 5.6 µM; 290,000 compounds, 0.45% hits; AID 1556;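 active means inhibition above the mean plus 3 SD of all compounds in the same screening run, cut at about 4.5% in these data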;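 further: 0% = IMP-1 with DMSO and 100% = DMSO wells lacking enzyme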
#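 Assay system: purified IMP-1; Quantity: IMP-1 0.2 nM before substrate addition; Medium: HEPES buffer pH 7.1 with ZnSO4 and Brij 35; Incubation: 15 min enzyme–compound preincubation, then 25 min nitrocefin reaction, 25 °C; Signal: fluorescence quenching readout, ex 480/em 530 nm; Controls: DMSO with and without IMP-1; Repeats: singlicate testing.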
# PfM18AAP inh-1 – PfM18AAP enzyme inhibition; recombinant PfM18AAP, H-Glu-NHMec fluorogenic cleavage; 290,000 compounds, 1.2% hits; inhibition, % at 7.35 µM;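 active means inhibition above the campaign mean inhibition over all tested compounds plus 3 SD, cut at about 28% in these data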;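 further: 0% = plate median of test compound wells and 100% = 2 mM ZnCl2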
# VIM-2 inh – inhibitors of Pseudomonas aeruginosa VIM-2 metallo-beta-lactamase; purified VIM-2, nitrocefin hydrolysis, epi-absorbance fluorescence; inhibition, % at 5.6 µM; 290,000 compounds, 0.89% hits;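 active means inhibition above the mean of all tested compounds plus 3 SD, cutoff set per screening run, cut at about 7.5% in these data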;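 further: red hydrolysis product quenches plate fluorescence so inhibitors raise well fluorescence; 0% = enzyme with DMSO and 100% = DMSO without enzyme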
# CTSL1 counter-1 – blocks F. hepatica cathepsin L1 in PFM18AAP counter-screen; inhibition, % at 5.96 µM; 300,000 compounds, 0.49% hits; recombinant F. hepatica cathepsin L1, Z-Leu-Arg-MCA fluorescence;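 active means inhibition above the mean of all tested compounds plus 3 SD, set per screening campaign, cut at about 17% in these data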;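 further: 0% = plate median of test compound wells and 100% = 1 µM Z-Phe-Ala-diazomethylketone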
# PfM18AAP inh-2 – PfM18AAP inhibition, confirmation; shares compounds with PfM18AAP inh-1; recombinant PfM18AAP, H-Glu-NHMec fluorogenic cleavage; inhibition, % at 7.35 µM; 2,400 compounds, 28% hits;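 active means mean inhibition over replicate wells above the hit cutoff set for the earlier primary screen, cut at about 29% in these data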;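 further: 0% = median of test compound wells and 100% = 2 mM ZnCl2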
# CTSL1 counter-2 – Cathepsin L (human) inhibition, confirmation. inhibition, % at 5.96 µM. purified cathepsin L1, Z-Leu-Arg-MCA fluorescence. shares compounds with PfM18AAP inh-1. 2,400 tested, under 10 active;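 active means average inhibition across replicates above the hit cutoff set in the earlier primary screen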;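 further: 0% = median of test compound wells and 100% = Z-Phe-Ala-diazomethylketone 1 µM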
# Target sequence (P07711 whole entry, looked up): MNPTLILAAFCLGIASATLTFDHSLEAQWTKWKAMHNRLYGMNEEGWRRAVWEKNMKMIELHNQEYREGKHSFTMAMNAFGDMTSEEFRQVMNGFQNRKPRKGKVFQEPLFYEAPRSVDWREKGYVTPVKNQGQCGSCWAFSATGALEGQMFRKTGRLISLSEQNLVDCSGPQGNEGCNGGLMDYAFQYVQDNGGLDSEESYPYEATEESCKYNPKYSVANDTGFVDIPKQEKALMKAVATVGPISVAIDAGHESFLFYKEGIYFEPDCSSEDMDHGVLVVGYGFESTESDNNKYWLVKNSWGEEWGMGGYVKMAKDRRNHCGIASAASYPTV
# Numbers without * were called inactive; · = not tested or not shown.
SMILES,IMP-1 inhibitor,PfM18AAP inh-1,VIM-2 inh,CTSL1 counter-1,PfM18AAP inh-2,CTSL1 counter-2
CCOc1ccc(S(=O)(=O)N2CCOCC2)cc1NC(=O)CSCc1c(C)noc1C,·,·,·,-12,·,·
O=C(CC1SC(=O)N(c2ccccc2)C1=O)Nc1ccccc1 (configuration not stated),-2,3,-3,9,·,·
NC(=O)C1(N2CCCCC2)CCN(C(=S)Nc2ccc(S(N)(=O)=O)cc2)CC1,-6,33*,-1,-4,11,5
c1ccc2c(c1)CCN2CCN1CCc2ccccc21,0,4,-1,2,·,·
Cc1ccc(C(=O)COC(=O)CNC(=O)CNC(=O)c2ccc(C)cc2)cc1,-6,1,-1,-17,·,·
O=C(CN1CCN(CC(=O)Nc2cccc(F)c2)CC1)Nc1ccc(-c2ccccc2)cc1,-1,1,0,3,·,·
Cc1nc2ccccn2c1C(=O)NNC(=O)Nc1cccc(C(F)(F)F)c1,0,64*,-2,-7,33*,8
Cc1cnc(NC(=O)C2(c3ccccc3)CC2)s1,0,-14,1,-3,·,·
Clc1ccc(-n2cccc2/C=N/n2cnnc2)cc1,-1,41*,-4,-5,-22,-6
Cn1c(CNC(=O)c2cccs2)n[nH]c1=S,-4,19,0,2,·,·
N#CCCCN1C(=O)C(=C(C#N)C#N)c2ccccc21,-2,-2,-3,0,·,·
Nc1nncn1C(=O)c1ccc(Cl)cc1Cl,-3,37*,-3,1,51*,-1
COc1cc2c(cc1OC)C(COc1ccc(F)cc1)N(C(=O)c1ccco1)CC2 (configuration not stated),-2,-10,-1,-3,·,·
CC(=Nc1ccccc1O)c1sc2ccccc2c1O,-3,23,1,6,·,·
C/C(=N/NS(=O)(=O)c1ccc(Cl)cc1)c1ccncc1,-2,4,0,5,·,·
S=c1nc[nH]c2c1ncn2C1CCCC1,-3,21,-3,·,-30,-3
Cc1ccc(CNC(=O)C2CCCN(S(=O)(=O)N3CC(C)CC(C)C3)C2)cc1 (configuration not stated),-2,-9,-1,0,·,·
NC(=O)c1c(NC(NC(=O)c2ccco2)C(=O)c2ccc(Cl)cc2)sc2c1CCCC2 (configuration not stated),-1,38*,-4,-4,-22,1
N#Cc1c(-c2ccc(Cl)cc2)cc(-c2cccs2)nc1SCC(=O)O,-6,36*,0,6,-2,-2
O=c1ccc2[n+]([O-])c3ccc(O)cc3oc-2c1,-3,39*,-3,·,-37,4
Cc1ccc(C2(C)NC(=O)N(CC(=O)NNC(=O)c3cc(C)oc3C)C2=O)cc1 (configuration not stated),·,·,·,-1,·,·
O=C(CCc1ccc(O)c(O)c1)N/N=C/c1ccc2c(c1)OCO2,0,79*,6,2,50*,4
COc1ccc(S(=O)(=O)N2CCN(CC(=O)c3ccc(O)c(O)c3)CC2)cc1,-4,72*,4,2,41*,0
COc1cc(C#N)c(NC(=O)CN2CCN(CCO)CC2)cc1OC,-3,-2,1,-6,·,·
CCOC(=O)c1c(N)sc2c1C1CCN2CC1,-2,50*,-1,-2,10,3
SMILES,IMP-1 inhibitor,PfM18AAP inh-1,VIM-2 inh,CTSL1 counter-1,PfM18AAP inh-2,CTSL1 counter-2
Cc1ccc(S(=O)(=O)Nn2cnnc2)cc1,-1,65*,2,1,56*,-2
CCOC(=O)C1=C(O)/C(=C\c2ccc(O)c(OCC)c2)N=C1C,-3,40*,-2,2,-41,2
COc1cc(CC(=O)Nc2ncc(C)s2)cc(OC)c1OC,-4,-21,-4,5,·,·
CC(C)N=c1scc(-c2cccs2)n1/N=C/c1ccc(O)c(O)c1O,-2,39*,0,2,-40,-3
O=C(NCCN1CCOCC1)NC1(C(F)(F)F)Oc2ccc(Cl)cc2O1 (configuration not stated),-4,87*,-1,-5,89*,-4
Cc1cc(C)c2c(=O)n(CC(=O)NCCCN3CCOCC3)sc2n1,-3,54*,-4,6,32*,0
Oc1ccccc1NCC(O)Cn1ccc2ccccc21 (configuration not stated),-3,56*,-3,-1,18,1
Cc1ccc(S(=O)(=O)N2CCN(CC(=O)N/N=C\c3ccc(O)c(O)c3)CC2)cc1,-5,48*,-1,6,40*,-2
Nc1nncn1C(=O)c1ccccc1Cl,-6,60*,-2,0,55*,-1
CN1CCc2c(sc3c2c(=O)n(-c2ccccc2)c2n[nH]c(=S)n32)C1,-3,38*,1,-1,-22,2
O=C(NCC1CCCO1)C(c1ccco1)N(Cc1ccc(F)cc1)C(=O)CN1C(=O)c2ccccc2S1(=O)=O (configuration not stated),0,7,-3,0,·,·
Cc1ccccc1C(N)c1ccncc1 (configuration not stated),-2,1,-3,-2,·,·
CCOC(=O)c1ccc(Nc2c(OCC)c(=O)c2=O)cc1,-3,3,-2,-2,·,·
COc1ccc2c(CC(=O)Nc3cccc(S(=O)(=O)N4CCOCC4)c3)coc2c1,-2,-1,-2,-2,·,·
COCCCNC(=S)NCCc1ccc(F)cc1,-3,6,-4,4,·,·
Cc1cc(=O)[nH]c(SCC(=O)Nc2ccccc2C#N)c1C#N,-3,38*,-1,-1,-48,-3
O=S(=O)(Nn1cnnc1)c1ccc(F)cc1,-2,42*,-1,6,48*,-6
Cc1cccc(NS(=O)(=O)c2cc(C(=O)OC(C)C(=O)NCc3ccc4c(c3)OCO4)ccc2C)c1 (configuration not stated),-3,2,-5,1,·,·
NC(=O)NNc1cccc(Cl)n1,-3,47*,-2,0,8,1
COC(=O)c1sc2nc(-c3ccco3)ccc2c1N,0,25,1,9,·,·
NC(=O)c1nsc(C(=O)N(c2ccccc2F)C(C(=O)NCc2ccccc2)c2ccc(O)cc2)c1N (configuration not stated),-2,3,-3,1,·,·
COc1ccc(/C=N/Nc2nc(C(=O)O)cs2)cc1,-4,34*,-5,2,-4,0
CN(C)C(=S)Nc1cccc(-c2n[nH]c(=S)o2)c1,-2,5,-2,-1,·,·
CCSC1=NC2(CCCCC2)Nc2sc3c(c21)CCCC3,2,-4,0,2,·,·
O=[N+]([O-])c1cccc(-c2cn(-c3ccccc3)c(=S)[nH]2)c1,-3,50*,-4,1,50*,-4
O=C(NNc1nc2c(F)cc(F)cc2s1)c1ccccc1,-2,39*,-3,-2,23,2
COc1ccccc1N1CCN(C(=O)CSc2nnc3c4ccccc4n(CC(=O)O)c3n2)CC1,-1,0,3,2,·,·
Oc1ccc(/C=N/n2cc(-c3ccccc3)[nH]c2=S)cc1,-4,61*,-6,1,41*,4

# Screening data (PubChem BioAssay)
